Experimental data from ChEMBL document CHEMBL1148694, “Calcitriol derivatives with two different side-chains at C-20. Part 4: further chain modifications that alter VDR-dependent monocytic differentiation potency in human leukemia cells” (2007).
Activity calls are given as the source filed them. No cut-off for these calls is given here.

Tests used:
[1] = Induction of differentiation in human HL60-G cells assessed as CD14 expression relative to 1-alpha,25-dihydroxyvitamin D3; assay type: functional
In short: (§1)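 HL60-G33 cells in RPMI 1640 with 10% bovine calf serum at 37 °C, 5% CO2, given compounds in fresh medium (ethanol vehicle); 1,25D at 0.1, 1 and 10 nM. 1×10^6 cells washed twice in PBS, stained on ice for 45 min with MO1-FITC (CD11b) and MY4-RD1 (CD14), then washed. Flow cytometry with acquisition set on isotype controls.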

[2] = Induction of differentiation in human HL60-G cells assessed as CD14 expression; assay type: functional; in short: as §1
[3] = Induction of differentiation in human HL60-G cells assessed as CD11b expression; assay type: functional; in short: as §1
[4] = Induction of differentiation in human HL60-G cells assessed as CD11b expression relative to 1-alpha,25-dihydroxyvitamin D3; assay type: functional; in short: as §1
[5] = (§2) Induction of CYP24 mRNA expression in human HL60-G cells at 1 nM after 12 hrs relative to 1-alpha,25-dihydroxyvitamin D3; assay type: functional
In short: (§3)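 HL60-G33 cells exposed to 1 nM compound for 12 h. Total RNA from 5×10^6 cells was DNase-treated, and 1 μg was reverse transcribed with MuLV RT and oligo-d(T). CYP24 transcript measured by SYBR green real-time PCR on a LightCycler with ARP0 as internal control. Values normalized to 1,25D treatment.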

[6] = Cell cycle arrest in HL60-G cells assessed as accumulation at G1 phase after 48 to 72 hrs; assay type: functional, cell-based; details: Homo sapiens
In short: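 HL60-G33 cells in RPMI 1640 with 10% bovine calf serum, 37 °C, 5% CO2, given compounds in fresh medium (ethanol vehicle) for 48 and 72 h over increasing concentrations. 1×10^6 cells fixed in 75% ethanol at -20 °C overnight, treated with RNase A 100 U/mL at 37 °C for 1 h, stained with propidium iodide 10 μg/mL. Flow cytometry; G1/S ratio.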

HL60-40AF = test: Induction of differentiation in 1-alpha,25-dihydroxyvitamin D3 resistant human HL60-40AF cells; assay type: functional, cell-based
In short: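 Differentiation-resistant HL60-40AF subclone adapted to grow in 1,25D, cultured in RPMI 1640 with 10% bovine calf serum. Compounds given in fresh medium with ethanol vehicle; 1,25D at 10 and 100 nM. 1×10^6 cells washed in PBS, stained on ice for 45 min with MY4-RD1 (CD14) and MO1-FITC (CD11b). Read by flow cytometry, gated on isotype controls.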

HL60-G = test: as §2; assay type: functional; in short: as §3

Compound	Activity [1]	ED20 [2] [nM]	ED20 [3] [nM]	Activity [4]	Fold change [5]	Activity [6]	Activity (HL60-40AF)	Activity (HL60-G)
CC(C)(O)CCC[C@@]1([C@H]2CCC3/C(=C/C=C4C[C@@H](O)C[C@H](O)C4)CCC[C@@]32C)C[C@H]1CCC(C)(C)O (stereo partly specified)	0.009	66.03	98.75	0.01				
C=C1/C(=C\C=C2/CCC[C@@]3(C)C2CC[C@@H]3[C@]2(CC#CC(O)(C(F)(F)F)C(F)(F)F)C[C@H]2CCC(C)(C)O)C[C@@H](O)C[C@@H]1O (stereo partly specified)	2.38	0.24	0.52	2.31	30	Active	Active	
C=C1/C(=C\C=C2/CCC[C@@]3(C)C2CC[C@@H]3[C@H](C)CCCC(C)(C)O)C[C@@H](O)C[C@H]1O (stereo partly specified)		0.57	1.2					
C=C1/C(=C\C=C2/CCC[C@@]3(C)C2CC[C@@H]3[C@]2(CCCC(C)(C)O)C[C@H]2CCC(C)(C)O)C[C@@H](O)C[C@@H]1O (stereo partly specified)		9.97	19.75	0.06				inactive
C=C1/C(=C\C=C2/CCC[C@@]3(C)C2CC[C@@H]3[C@]2(CCCC(C)(C)O)C[C@H]2CCC(C)(C)O)C[C@@H](O)C[C@H]1F (stereo partly specified)	<0.001	>500		<0.002				
CC(C)(O)CC[C@@H]1C[C@@]1(CC#CC(O)(C(F)(F)F)C(F)(F)F)[C@H]1CCC2/C(=C/C=C3C[C@@H](O)C[C@H](O)C3)CCC[C@@]21C (stereo partly specified)	1.24	0.46	1.17	1.03	2.5		Active	
